The test system of series [1] is EAC-bearing mice. Nature of the series: Survivability study. The class given is in vivo, mouse. The conditions noted are these: respective IC50 dosages, n=10. In a few lines:
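EAC-bearing mice (1×10⁶ cells intraperitoneally), ten per group, treated beginning 24 h after inoculation. Survival days recorded. ILS% = (T−C)/C×100, with T the survival days of treated mice and C those of untreated mice. Kaplan–Meier survival analysis.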

Series [2] relates to EAC-bearing mice. The series is described as follows: Haematological parameters of EAC-bearing mice. The series is classed as in vivo, mouse. Conditions: for Effect on haematological counts (in words): respective IC50 dosage; for Hb / Platelets / RBC / WBC: treatment at IC50 dose, mean±SD n=6. An outline of the steps:
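Female Swiss albino mice (7–8 wk) inoculated intraperitoneally with 1×10⁶ EAC cells on day 0, then treated on days 1–10. After 4 h fasting, heparinised cardiac blood collected. Haemoglobin by Sahli's method; RBC, WBC and platelets on an automated haematology analyser. Mean±SD, six mice per group.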

A further series deals with EAC cells. Nature of the series: In vivo IC50 determination in EAC cells by trypan blue dye exclusion. Conditions: Mus musculus, 24 h, read-out: IC50 (50 per cent lethality of EAC cells) in vivo.
Series [3] deals with MDA-MB-231 cells. Nature of the series: MTT assay for IC50 determination, MDA-MB-231. The series is classed as cell-based. The conditions noted are these: Homo sapiens, MDA-MB-231, read-out: IC50 for MDA-MB-231.
For series [4], the system named is EAC-bearing mice. Nature of the series: Hepatotoxicity and kidney toxicity parameters of EAC-bearing mice. Conditions: treatment at IC50 dosage; for ALP / ALT / AST / Creatinine / Urea: EAC-bearing mice, mean±SD n=6. The series is classed as in vivo, mouse.
For series [5], the system named is MCF-7 cells. The series is described as follows: MTT assay for IC50 determination, MCF-7. The class given is cell-based. The conditions noted are these: Homo sapiens, MCF7, read-out: IC50 for MCF-7.
Series [6] concerns EAC, MCF-7 and MDA-MB-231 cells. Nature of the series: Cell cycle phase distribution by flow cytometry. The class given is cell-based. The conditions noted are these: 10 days of treatment in vivo and 48 h in vitro, vs control. An outline of the steps: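 EAC cells taken from mice 10 days after daily XD dosing (days 1–10 after intraperitoneal inoculation with 1×10⁶ cells), PBS-washed and haemocytometer-counted. […] Cell-cycle distribution, including SubG0, by flow cytometry. Repeated at least three times.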
On the technique in general: A flow cytometer gives signals particle by particle.

The subject of the next series is normal mice. The series is described as follows: Chronic toxicity study with therapeutic dosage of XD. The class given is in vivo, mouse. Conditions: 8 μM, oral, 40 days, data not shown. In a few lines: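 Normal mice dosed orally with XD for 40 days; controls got 0.9% saline. After 4 h fasting, blood drawn by cardiac puncture, clotted, spun at 2000×g for 15 min, serum held at −20°C. ALT, ALP, urea and creatinine measured on an automated clinical chemistry analyser.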

For series [7], the system named is liver cytosol of EAC-bearing mice. The series is described as follows: Antioxidative enzymes and LPO in liver cytosol of EAC-bearing mice. The class given is in vivo, mouse. In a few lines:
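Liver from female Swiss albino mice bearing intraperitoneal EAC. After 15 days of treatment: GST in liver cytosol, rise in A340 with CDNB substrate, as CDNB-GSH conjugate formed per min per mg protein. GPx in post-mitochondrial fraction, fall in A340 after H₂O₂ addition, as nmol NADPH used per min per mg protein. Mean±SD, six per group.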

Series [8] has as its system EAC, MCF-7 and MDA-MB-231 cells. Nature of the series: DNA fragmentation assay. The series is classed as cell-based. Conditions: XD at respective IC50 dosage (8.1, 1 and 5 μM).
For series [9], the system named is MCF-7 cells. The series is described as follows: Comet assay, MCF-7 cells. The series is classed as cell-based, human. Conditions: MCF-7, XD 1 μM. An outline of the steps: (§1)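 Alkaline comet assay, about 10⁴ cells/slide in 1% low-melt agarose over normal agarose, capped with 0.5% low-melt agarose. Lysis overnight at 4°C (2.5 M NaCl, 100 mM Na₂-EDTA, 10 mM Tris, 1% Triton X-100, 10% DMSO, pH 10.0). Electrophoresis at pH 13.1, 30 min, 300 mA, 20 V. Tris neutralisation, ethidium bromide staining. Per cent damaged cells among 150–200 scored per slide.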

In series [10] the test system is MDA-MB-231 cells. The series is described as follows: Comet assay, MDA-MB-231 cells. The class given is cell-based, human. The conditions noted are these: MDA-MB-231, XD 5 μM. An outline of the steps: as §1
Series [11] concerns normal cells (fibroblast). Nature of the series: Comet assay, normal fibroblast. Conditions: highest dose of 40 μM. The class given is cell-based, mouse. An outline of the steps: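 Mouse fibroblasts treated with XD 24 h after seeding and harvested 48 h later. Alkaline comet assay: cells in low-melt agarose layers, overnight lysis at 4°C at pH 10.0, electrophoresis at pH 13.1 for 30 min (300 mA, 20 V), neutralisation, ethidium bromide stain. Fluorescence microscopy; damaged-cell per cent and tail length from 150–200 cells per slide.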

The test system of the next series is Bax:Bcl-2. The series is described as follows: Western blot Bax:Bcl-2 ratio. The series is classed as cell-based. Conditions: EAC, MCF-7 and MDA-MB-231 cells, XD-treated vs control. An outline of the steps: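 Whole-cell extracts prepared from control and XD-treated EAC, MCF-7 and MDA-MB-231 cells. Bax and Bcl-2 immunoblotted and the Bax:Bcl-2 ratio calculated. EAC cells came from mice dosed on days 1–10 after intraperitoneal tumour inoculation. Repeated at least three times, mean±SD.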

The subject of another series is normal murine fibroblast. The series is described as follows: MTT cytotoxicity on normal mouse fibroblast. The conditions noted are these: xanthones up to highest concentration, cisplatin at 20 μM, XD at 1 and 5 μM. The class given is cell-based.
For another series, the system named is normal fibroblast. The series is described as follows: Intracellular ROS generation. The class given is cell-based, mouse. The conditions noted are these: treatment with 50 μM.
The test system of series [12] is EAC, MCF-7 and MDA-MB-231 cells. Nature of the series: TUNEL assay. The class given is cell-based. The conditions noted are these: in vivo and in vitro models, vs control. An outline of the steps:
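EAC cells recovered from the peritoneum of mice after 10 days of XD dosing, PBS-washed, smeared and fixed in 4% paraformaldehyde. MCF-7 and MDA-MB-231 cells grown on coverslips and fixed in paraformaldehyde. Fluorescein in situ cell-death (TUNEL) kit used per manufacturer; positive cells imaged by fluorescence microscopy at ×20.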

The test system is the same in series [13]. The series is described as follows: Intracellular ROS generation. The series is classed as cell-based. Conditions: XD at respective IC50 (8.1, 1 and 5 μM), in vivo and in vitro, vs untreated.
Where [14] appears, read: EAC-bearing mice, XD-treated 8.1 µM.

On to `N.N.[Cl][Pt][Cl]` [Cisplatin, reference compound], for which the “Increase in life span of tumour-bearing mice (ILS%)” value (“Increase in life span … (ILS%)” for short) in the series on EAC-bearing mice [1] is recorded as 36.36%. Further, in the series with EAC-bearing mice [2], the “Effect on haematological counts (in words)” value is “lowering of RBC, Hb and platelets”; the Hb was 2.1 ± 0.4 g/dL; the Platelets was 200±2 10^3/µl; the RBC was 2.7±0.6 10^6/µl. In the series with EAC-bearing mice [2], the WBC is given as 35.8±0.8 10^3/µl.

One may read the IC50 as the concentration at which inhibition is half-maximal. Turning to `COc1cc(O)c2c(=O)c3c(OC)ccc(OC)c3oc2c1` [XC, 1-hydroxy-3,5,8-trimethoxyxanthone], in the series on EAC-bearing mice [1], the “Increase in life span … (ILS%)” value turned out to be 81%. In the series on EAC cells, the IC50 was found to be 32.4 µM. Moreover, the IC50 in the series with MDA-MB-231 cells [3] was determined as 25 µM. Further, in the series on EAC-bearing mice [2], the Hb stood at 7.9 ± 0.9 g/dL, the Platelets was 441±2 10^3/µl, the RBC is 5.75±0.2 10^6/µl and the WBC is recorded as 27.2±0.8 10^3/µl. In the series on EAC-bearing mice [4], this molecule displayed an ALP of 106±2 IU/l, an ALT of 85±5 IU/l, an AST of 355±9 IU/l and a Creatinine of 1.2 ± 0.09 mg/dL. This molecule showed a Urea with EAC-bearing mice [4] of 79 ± 8 mg/dL. Besides, the IC50 with MCF-7 cells [5] is 8 µM.

As to `COc1cc(O)c2c(=O)c3c(OC)c(OC)ccc3oc2c1` [XA, 1-hydroxy-3,7,8-trimethoxyxanthone], the “Increase in life span … (ILS%)” value with EAC-bearing mice [1] is on record as 45%. Moreover, the IC50 in the series on EAC cells came out at 48.5 µM. In addition, the IC50 with MDA-MB-231 cells [3] is 50 µM. In addition, in the series on EAC-bearing mice [2], the Hb is 7.5 ± 0.8 g/dL, the Platelets is given as 456±3 10^3/µl, the RBC is 4.15±0.4 10^6/µl and the WBC is 30.8±0.6 10^3/µl. In the series with EAC-bearing mice [4], this molecule displayed an ALP of 103±3 IU/l, an ALT of 91±3 IU/l, an AST of 350±1 IU/l and a Creatinine of 1.7 ± 0.09 mg/dL. For the same molecule, the Urea in the series on EAC-bearing mice [4] stood at 71 ± 8 mg/dL. The IC50 with MCF-7 cells [5] was 30 µM.

In the case of `COc1cc(O)c2c(=O)c3c(O)ccc(O)c3oc2c1` [XD, 1,5,8-trihydroxy-3-methoxyxanthone], in [6], the SubG0 population result was “significantly (P<0.001) increase”. In addition, in the series with EAC-bearing mice [1], the “Increase in life span … (ILS%)” value was found to be 140%. Further, in the series with normal mice, the “Chronic toxicity (liver and kidney toxicity parameters)” value is on record as “did not show any toxicity”. Moreover, the IC50 in the series with EAC cells is 8.1 µM. In series [7] (Drug control group), this molecule showed a CAT of 0.4±0.06 units/mg, a GPx of 8.28 ± 0.6 nmol/mg, a GSH of 2.6 ± 0.3 nmol/mg and a GST of 8 ± 0.6 nmol/mg. In [7] (Drug control group), this molecule yielded an LPO of 1.6 ± 0.09 mol/mg and an SOD of 17±6 units/mg. In series [7] (setting [14]), this molecule had a GPx of 9.9 ± 2 nmol/mg, a GSH of 5.72 ± 1 nmol/mg, a GST of 15 ± 5 nmol/mg and an LPO of 1.8 ± 0.09 mol/mg. In [7] (setting [14]), the SOD worked out at 35±0.8 units/mg. Moreover, the DNA fragmentation entry in [8] is on record as “smearing pattern”. Also, the “per cent of damaged cells (comet assay)” value with MCF-7 cells [9] is on record as 65 per cent. In the series on MDA-MB-231 cells [3], the IC50 worked out at 5 µM. Also, the “per cent of damaged cells (comet assay)” value in the series with MDA-MB-231 cells [10] amounted to 67 per cent. Moreover, in the series with EAC-bearing mice [2], the “Effect on haematological counts (in words)” value is “lower WBC and platelet counts back to normal level”; the Hb worked out at 10 ± 2 g/dL; the Platelets is on record as 341±8 10^3/µl; the RBC is reported as 5.05±0.5 10^6/µl. In addition, in the series on EAC-bearing mice [2], the WBC was 17.2±0.2 10^3/µl. Further, in series [11], the “DNA damage in normal cells (comet assay)” value was “no DNA damage was seen in normal cells”. The “intracellular Bax:Bcl-2 ratio” value in the series on Bax:Bcl-2 is given as “significant (P<0.001) augmentation”. Further, the “Effect on normal murine fibroblast” value in the series with normal murine fibroblast was “without affecting the normal cells”. In the series on EAC-bearing mice [4], this molecule showed an ALP of 57.2±2 IU/l, an ALT of 79±2 IU/l, an AST of 205±5 IU/l and a Creatinine of 0.7 ± 0.09 mg/dL. Moreover, in the series with EAC-bearing mice [4], the Urea was found to be 41 ± 8 mg/dL. Besides, in the series on EAC-bearing mice [4] (compared to normal mice), the “Liver and kidney toxicity parameters in tumour-bearing mice” value is “almost back to normal”. In addition, the IC50 with MCF-7 cells [5] was determined as 1 µM. The “ROS generation in normal fibroblast” value with normal fibroblast is on record as “augmentation of ROS generation was not seen”. The “Apoptosis by TUNEL assay” value in [12] was “significant apoptosis”. For the same molecule, the ROS level entry in series [13] is “significantly (P<0.001) increased”.

Regarding `COc1cc(O)c2c(=O)c3c(O)ccc(OC)c3oc2c1` [XB, 1,8-dihydroxy-3,5-dimethoxyxanthone], in the series with EAC-bearing mice [1], the “Increase in life span … (ILS%)” value worked out at 63%. The IC50 in the series with EAC cells was determined as 48.5 µM. In addition, the IC50 in the series on MDA-MB-231 cells [3] came to 30 µM. Also, in the series with EAC-bearing mice [2], the Hb stood at 7.4 ± 0.5 g/dL, the Platelets is on record as 596±4 10^3/µl, the RBC was 4.75±0.3 10^6/µl and the WBC is reported as 24.6±0.6 10^3/µl. Further, in the series with EAC-bearing mice [4], the ALP is given as 160±5 IU/l, the ALT is on record as 93±4 IU/l, the AST is recorded as 335±8 IU/l and the Creatinine worked out at 1.1 ± 0.09 mg/dL. The Urea in the series with EAC-bearing mice [4] amounted to 67 ± 8 mg/dL. For the same molecule, in the series on MCF-7 cells [5], the IC50 was found to be 25 µM.
